Here are results for 19 molecules from ChEMBL document CHEMBL3860021, “Screening and Design of Inhibitor Scaffolds for the Antibiotic Resistance Oxacillinase-48 (OXA-48) through Surface Plasmon Resonance Screening” (J Med Chem, 2016).

Series [1] deals with T1, Beta-lactamase OXA-48 (Klebsiella pneumoniae, UniProt Q6XEC0). Briefly: Binding affinity to native signal deficient and TEV cleavage site containing His-tagged Klebsiella pneumoniae OXA-48 expressed in Escherichia coli assessed as dissociation constant by SPR assay. Background: SPR reads the build-up and loss of mass on a sensor chip optically.
The target in series [2] is T1, Beta-lactamase OXA-48. The experiment in a line: Inhibition of native signal containing Klebsiella pneumoniae OXA-48 using nitrocefin substrate pre-incubated for 5 mins before substrate addition.
Series [3] can be described thus: Inhibition of beta-lactamase VIM-2 (unknown origin).
Series [4] deals with Beta-lactamase OXA-48 (Klebsiella pneumoniae) (UniProt Q6XEC0). Briefly: Inhibition of native signal containing Klebsiella pneumoniae OXA-48 at 1.5 uM using nitrocefin substrate pre-incubated for 5 mins before substrate addition. The method, boiled down: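 Avibactam dilution series (50 nM–20 µM) was preincubated about 5 min with 100 pM nOXA-48, then started with 25 µM nitrocefin. Buffer was phosphate pH 7.0 with 50 mM NaHCO3 and 0.2 mg/ml BSA, at 25 °C. Competition read-out from initial hydrolysis rates.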

Series [5] shares this target. The experiment in a line: Binding affinity to native signal deficient and TEV cleavage site containing His-tagged Klebsiella pneumoniae OXA-48 expressed in Escherichia coli assessed as association rate constant by SPR assay. The method in brief: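 SPR with tOXA-48 amine-coupled to a CM5 chip (~5000 RU, immobilised from 10 mM MES pH 5.5). Meropenem was injected as a 2-fold series, 62.5 nM-32 µM, at 30 µL/min, with 60 s contact and 240 s dissociation. Sensorgrams were double-referenced and fitted to a 1:1 kinetic model.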

In series [6] the target is T1, Beta-lactamase OXA-48. The experiment in a line: Binding affinity to native signal deficient and TEV cleavage site containing His-tagged Klebsiella pneumoniae OXA-48 expressed in Escherichia coli assessed as dissociation rate constant by SPR assay. The method in brief:
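tOXA-48 (E. coli BL21 Star (DE3) pRARE, His tag removed by TEV, cation-exchange polished) amine-coupled to CM5 chip (~5000 RU, from 25 µg/mL in 10 mM MES pH 5.5). Fragments 2-fold series 118-900 µM (or 1.8-900 µM), double-referenced, steady-state fit. Meropenem 62.5 nM-32 µM, 1:1 kinetic fit.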

Substrate in series [7]: CC1(C)S[C@@H]2[C@H](NC(=O)Cc3ccccc3)C(=O)N2[C@H]1C(=O)O
Briefly: (§1) Activity of native signal containing Klebsiella pneumoniae OXA-48 by Michaelis-Menten kinetics assay. The method, boiled down:
(§2)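 Steady-state kinetics of nOXA-48 at 25 °C in 100 mM sodium phosphate pH 7.0, 50 mM NaHCO3, 0.2 mg/ml BSA. Substrates were ampicillin, benzylpenicillin, cefepime, CENTA, meropenem, imipenem and nitrocefin, each over its own concentration range, with 100 pM–140 nM enzyme. Reactions were enzyme-started and followed spectrophotometrically. Velocities came from the linear phase, fitted to Michaelis-Menten.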

Substrate in series [8]: CC1(C)S[C@@H]2[C@H](NC(=O)[C@H](N)c3ccccc3)C(=O)N2[C@H]1C(=O)O
The series is described as §1. The method in brief: as §2

Substrate in series [9]: CO/N=C(\C(=O)N[C@@H]1C(=O)N2C(C(=O)[O-])=C(C[N+]3(C)CCCC3)CS[C@H]12)c1csc(N)n1
The series is described as §1. The method, boiled down:
as §2

Substrate in series [10]: C[C@@H](O)[C@H]1C(=O)N2C(C(=O)O)=C(SCCNC=N)C[C@H]12
Described as §1. The method, boiled down: as §2

Substrate in series [11]: C[C@@H](O)[C@H]1C(=O)N2C(C(=O)O)=C(S[C@@H]3CN[C@H](C(=O)N(C)C)C3)[C@H](C)[C@H]12
The series is described as §1. The method in brief: as §2

Substrate in series [12]: O=C(Cc1cccs1)N[C@@H]1C(=O)N2C(C(=O)O)=C(/C=C/c3ccc([N+](=O)[O-])cc3[N+](=O)[O-])CS[C@H]12
Described as §1. The method in brief: as §2

Substrate in series [13]: O=C(Cc1cccs1)N[C@@H]1C(=O)N2C(C(=O)O)=C(CSc3ccc([N+](=O)[O-])c(C(=O)O)c3)CS[C@H]12
The description is as §1. The method in brief:
as §2

Substrate in series [14]: CC1(C)S[C@@H]2[C@H](NC(=O)Cc3ccccc3)C(=O)N2[C@H]1C(=O)O
Briefly: (§3) Activity of native signal containing Klebsiella pneumoniae OXA-48 assessed as ratio of Kcat to Km by Michaelis-Menten kinetics assay. The method in brief: as §2

Substrate in series [15]: CC1(C)S[C@@H]2[C@H](NC(=O)[C@H](N)c3ccccc3)C(=O)N2[C@H]1C(=O)O
The series is described as §3. The method, boiled down: as §2

Substrate in series [16]: CO/N=C(\C(=O)N[C@@H]1C(=O)N2C(C(=O)[O-])=C(C[N+]3(C)CCCC3)CS[C@H]12)c1csc(N)n1
The description is as §3. The method in brief:
as §2

Substrate in series [17]: C[C@@H](O)[C@H]1C(=O)N2C(C(=O)O)=C(SCCNC=N)C[C@H]12
Described as §3. The method in brief: as §2

Substrate in series [18]: C[C@@H](O)[C@H]1C(=O)N2C(C(=O)O)=C(S[C@@H]3CN[C@H](C(=O)N(C)C)C3)[C@H](C)[C@H]12
The series is described as §3. The method in brief:
as §2

Substrate in series [19]: O=C(Cc1cccs1)N[C@@H]1C(=O)N2C(C(=O)O)=C(/C=C/c3ccc([N+](=O)[O-])cc3[N+](=O)[O-])CS[C@H]12
The series is described as §3. The method in brief: as §2

Substrate in series [20]: O=C(Cc1cccs1)N[C@@H]1C(=O)N2C(C(=O)O)=C(CSc3ccc([N+](=O)[O-])c(C(=O)O)c3)CS[C@H]12
The description is as §3. The method, boiled down:
as §2

Substrate in series [21]: O=C(Cc1cccs1)N[C@@H]1C(=O)N2C(C(=O)O)=C(/C=C/c3ccc([N+](=O)[O-])cc3[N+](=O)[O-])CS[C@H]12
Briefly: Activity of native signal deficient and TEV cleavage site containing His-tagged Klebsiella pneumoniae OXA-48 expressed in Escherichia coli by Michaelis-Menten kinetics assay. The method, boiled down: (§4)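 His-tag-removed tOXA-48 from E. coli BL21 Star (DE3) pRARE, purified by HisTrap, TEV cleavage and cation exchange. Hydrolysis of nitrocefin (10-300 µM) was read at 482 nm with 1 nM enzyme. Buffer was 100 mM phosphate pH 7.0, 50 mM NaHCO3, 0.2 mg/ml BSA at 25 °C. Enzyme-started; linear-phase rates were fitted to Michaelis-Menten.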

Substrate in series [22]: O=C(Cc1cccs1)N[C@@H]1C(=O)N2C(C(=O)O)=C(/C=C/c3ccc([N+](=O)[O-])cc3[N+](=O)[O-])CS[C@H]12
Briefly: Activity of native signal deficient and TEV cleavage site containing His-tagged Klebsiella pneumoniae OXA-48 expressed in Escherichia coli assessed as ratio of Kcat to Km by Michaelis-Menten kinetics assay. The method in brief: as §4

Activity calls are given as the source filed them. No cut-off for these calls is given here.

What is called Kd is the constant that tells how readily two partners part at equilibrium. The term IC50 denotes the concentration at which inhibition is half-maximal. Read a high IC50 as a need for much substance. Broadly, the inhibition is how much of the control response was suppressed. As a reminder, the koff is a measure of how fast the partners let go of each other. As a reminder, the Km is the substrate concentration at which the rate is half of its maximum. As a reminder, the kcat is the number of substrate molecules converted per active site and unit of time at saturation.

With `O=C(O)c1cc(-c2ccncc2)cc(-c2ccncc2)c1`, the Kd at Beta-lactamase OXA-48 [1] is 50 µM. This molecule displayed a half-inhibitory concentration (IC50) against Beta-lactamase OXA-48 [2] of 18 µM. Besides, in series [3], the inhibition entry was “Active”.
With `Nc1cccnc1-c1cccc(C(=O)O)c1`, the Kd on Beta-lactamase OXA-48 [1] was 330 µM. On Beta-lactamase OXA-48 [2], this molecule gave a 50% inhibitory concentration (IC50) of 180 µM.
Regarding `O=C(O)c1cccc(-c2ccccc2)c1`, the dissociation constant Kd on Beta-lactamase OXA-48 [1] was 370 µM. This molecule registered an IC50 on Beta-lactamase OXA-48 [2] of 260 µM.
As for `O=C(O)c1cccc(-c2nccs2)c1`, on Beta-lactamase OXA-48 [1], the equilibrium dissociation constant (Kd) amounted to 310 µM. For the same molecule, the 50% inhibitory concentration (IC50) against Beta-lactamase OXA-48 [2] is 250 µM.
Consider `c1ccc(-c2ccncc2)cc1`, for which the Kd at Beta-lactamase OXA-48 [1] is above 1000 µM. In addition, on Beta-lactamase OXA-48 [2], the IC50 was above 2000 µM.
As for `Cc1cc2ccc(C(=O)O)cc2cn1`, the Kd at Beta-lactamase OXA-48 [1] turned out to be 700 µM. The molecule also showed an IC50 on Beta-lactamase OXA-48 [2] of 1020 µM.
The molecule `NC(=O)[C@@H]1CC[C@@H]2CN1C(=O)N2OS(=O)(=O)O` had an inhibition in series [4] of 50%.
`O=C(O)c1ccc(Oc2ccccc2)cc1`: the equilibrium dissociation constant (Kd) on Beta-lactamase OXA-48 [1] stood at 660 µM. For the same molecule, on Beta-lactamase OXA-48 [2], the half-maximal inhibitory concentration (IC50) was found to be 870 µM.
Turning to `O=C(O)c1cccc(-c2cccnc2)c1`, the Kd at Beta-lactamase OXA-48 [1] worked out at 280 µM. The molecule also showed an IC50 at Beta-lactamase OXA-48 [2] of 240 µM.
In the case of `CC(=O)c1cccc(-c2ccncc2)c1`, at Beta-lactamase OXA-48 [1], the Kd was above 1000 µM. On Beta-lactamase OXA-48 [2], this molecule showed an IC50 above 2000 µM.
Molecule `O=C(O)CSc1ccnc2cc(Cl)ccc12` yielded a half-maximal inhibitory concentration (IC50) against Beta-lactamase OXA-48 [2] of 220 µM.
Regarding `C[C@@H](O)[C@H]1C(=O)N2C(C(=O)O)=C(S[C@@H]3CN[C@H](C(=O)N(C)C)C3)[C@H](C)[C@H]12` [MEROPENEM], the Ka in [5] came to 4 ×10⁴ /M/s. Moreover, the off-rate constant (koff) on Beta-lactamase OXA-48 [6] amounted to 0.3463 s⁻¹. Also, at Beta-lactamase OXA-48 [1], the dissociation constant (Kd) was found to be 0.85 µM.
Take `O=C(O)c1ccccn1` [2-PICOLINIC ACID]: the Kd on Beta-lactamase OXA-48 [1] was above 1000 µM. The molecule further registered an IC50 on Beta-lactamase OXA-48 [2] above 2000 µM.
In turn, `O=C(O)c1cccc(C#Cc2ccccc2)c1` gave an IC50 at Beta-lactamase OXA-48 [2] of 480 µM.
For the molecule `O=C(O)CCCc1c[nH]c2ccccc12`, the Kd on Beta-lactamase OXA-48 [1] is 430 µM. On Beta-lactamase OXA-48 [2], this molecule yielded a half-maximal inhibitory concentration (IC50) of 480 µM.
With `O=C(O)c1ccc2[nH]ccc2c1`, the Kd on Beta-lactamase OXA-48 [1] was 1380 µM. Also, inhibition on Beta-lactamase OXA-48 [2] was half-maximal at 1390 µM (IC50).
Turning to `O=C(O)c1cccc(-c2ccncc2)c1`, at Beta-lactamase OXA-48 [1], the dissociation constant (Kd) is 280 µM. Also, the concentration for half-maximal inhibition (IC50) at Beta-lactamase OXA-48 [2] stood at 250 µM.
As for `O=C(O)c1ccc2ccncc2c1`, the Kd on Beta-lactamase OXA-48 [1] amounted to 1180 µM. Further, the IC50 at Beta-lactamase OXA-48 [2] is 2200 µM.

B1: Beta-lactamase OXA-48 (Klebsiella pneumoniae), Q6XEC0 (protein)
chain: MRVLALSAVFLVASIIGMPAVAKEWQENKSWNAHFTEHKSQGVVVLWNENKQQGFTNNLKRANQAFLPASTFKIPNSLIALDLGVVKDEHQVFKWDGQTRDIATWNRDHNLITAMKYSVVPVYQEFARQIGEARMSKMLHAFDYGNEDISGNVDSFWLDGGIRISATEQISFLRKLYHNKLHVSERSQRIVKQAMLTEANGDYIIRAKTGYSTRIEPKIGWWVGWVELDDNVWFFAMNMDMPTSDGLGLRQAITKEVLKQEKIIP
Turning to B1, the Km in series [7] worked out at 700 µM; in series [8], 150 µM; in series [9] it was 300 µM; in [10], 7.9 µM; in series [11], 1 µM; in series [12] it was 90 µM. The Km in series [13] amounted to 24 µM; in series [21], 150 µM. In addition, the kcat in [7] was found to be 8000 s⁻¹; in series [8], 560 s⁻¹; in [9] it was 9 s⁻¹; in series [10], 4.5 s⁻¹; in series [11], 0.098 s⁻¹; in [12], 1500 s⁻¹. The kcat was found to be 0.66 s⁻¹ in series [13] and 2300 s⁻¹ in series [21]. Also, the kcat/Km in [14] amounted to 1.1 ×10⁷ /M/s; in series [15] it was 3.7 ×10⁶ /M/s; in series [16] it was 3 ×10⁴ /M/s; in series [17] it was 5.7 ×10⁵ /M/s; in [18] it was 9.8 ×10⁴ /M/s; in series [19] it was 1.7 ×10⁷ /M/s. The kcat/Km in series [20] turned out to be 2.8 ×10⁴ /M/s; in [22], 1.5 ×10⁷ /M/s.
